High-throughput results deposited in PubChem by Sanford-Burnham Center for Chemical Genomics.
SENP8 block-1 – human SENP8 protease inhibitors, primary screen, biochemical, fluorescence, Nedd8 protein substrate, uHTS. recombinant SENP8. inhibition, % at 20 µM. hit rate 0.64% among 360,000; in the data active = inhibition mostly above about 40%, no sharp cut-off; inactive = mostly below about 27%
Target sequence (Q96LD8 whole entry, looked up): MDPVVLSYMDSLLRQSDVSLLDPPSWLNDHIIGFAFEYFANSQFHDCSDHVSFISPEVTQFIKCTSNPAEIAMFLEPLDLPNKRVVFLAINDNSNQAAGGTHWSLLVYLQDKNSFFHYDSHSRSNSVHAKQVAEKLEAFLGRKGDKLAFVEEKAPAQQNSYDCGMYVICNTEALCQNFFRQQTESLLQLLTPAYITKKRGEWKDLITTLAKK
SENP6 block – SENP6 protease inhibitors, primary screen, biochemical, luminescence, uHTS. hit rate 1.8% among 330,000. AID 2599, 2010. Recombinant SENP6 catalytic domain, aminoluciferin luminescence. Sentrin-specific protease 6 (Homo sapiens), Q9GZR1. inhibition, % at 10 µM;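 active = inhibition above about 50% at the single tested dose, limit read from the data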;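 note: plate controls were DMSO wells with enzyme for no effect and DMSO wells lacking enzyme for full effect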
SENP7 block – SENP7 protease inhibitors, primary screen, biochemical, luminescence, uHTS. recombinant SENP7, Z-RLRGG-aminoluciferin luminescence, 40 min. inhibition, % at 5 µM. hit rate 1.5% among 330,000. AID 434973, 2010;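 active = inhibition above about 50% at the single test dose, limit read from the data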;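 note: plate controls were DMSO with enzyme for no effect and no enzyme buffer wells for full effect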
Target sequence (Q9BQF6 706-1050 limits assumed): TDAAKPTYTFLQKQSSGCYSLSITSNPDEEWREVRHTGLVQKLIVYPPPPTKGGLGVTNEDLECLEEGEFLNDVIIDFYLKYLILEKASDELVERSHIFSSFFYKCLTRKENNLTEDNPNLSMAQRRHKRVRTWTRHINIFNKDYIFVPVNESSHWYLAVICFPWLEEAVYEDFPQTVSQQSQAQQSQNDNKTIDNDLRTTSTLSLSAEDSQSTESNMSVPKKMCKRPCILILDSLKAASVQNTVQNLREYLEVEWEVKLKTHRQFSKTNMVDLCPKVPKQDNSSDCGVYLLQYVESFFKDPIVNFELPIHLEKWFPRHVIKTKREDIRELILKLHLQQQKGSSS
Apaf1 inhib – inhibitors of human Apaf-1 apoptosome, primary screen, biochemical, DEVD-Rh110 fluorescence, uHTS; Apoptotic protease-activating factor 1 (Homo sapiens), O14727; reconstituted apoptosome caspase-3 activity; inhibition, % at 20 µM; hit rate 0.71% among 330,000; active = inhibition of at least 40% at 20 µM;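 note: plate controls were DMSO wells for no effect and DEVD-CHO caspase inhibitor wells for full effect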
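System: Apoptosome proteins | Medium: Hepes pH 7.5 with detergent and BSA | Also added: Cytochrome c trigger plus (Z-DEVD)2-Rh110 caspase-3 substrate | Incubation: 30 min compound preincubation, 50 min activation, room temperature | Detection: Rhodamine 110 fluorescence at Ex 480/Em 540 nm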
UBC13 polyUb – UBC13 polyubiquitin chain formation inhibitors, primary screen, biochemical, TR-FRET, uHTS | inhibition, % at 20 µM | AID 485273, 2010 | hit rate 0.47% among 330,000 | Ubiquitin-conjugating enzyme E2 N (Homo sapiens), P61088; in the data active = inhibition above about 45%, passing the limit was not always enough
SENP8 block-2 – SENP8 protease inhibitors, primary screen, biochemical, luminescence. Sentrin-specific protease 8 (Homo sapiens), Q96LD8. purified SENP8, Z-RLRGG-aminoluciferin cleavage. inhibition, % at 10 µM. hit rate 1.2% among 330,000; in the data active = inhibition above about 50%
Active calls of the source: *. Compounds with a hit are over-represented: about 3% of the library has one in this group of screens.

For COc1cccc(C=Nc2cc(C)cc(C)c2)c1O the results were SENP8 block-1 2, SENP6 block -16, SENP7 block 8, Apaf1 inhib 4, UBC13 polyUb 18 and SENP8 block-2 -1.
For COc1ccccc1C1C(C#N)=C(N)N(N(C)C)C2=C1C(=O)CC(C)(C)C2 (centres undefined) the results were SENP8 block-1 8, SENP6 block -22, SENP7 block -3, Apaf1 inhib -3, UBC13 polyUb 4 and SENP8 block-2 0.
`CC(=O)N1CCC(C(=O)N2CCN(S(=O)(=O)c3ccc(Cl)s3)CC2)CC1` gave SENP8 block-1 7, SENP6 block -10, SENP7 block -1, Apaf1 inhib 16, UBC13 polyUb -8 and SENP8 block-2 -6.
For Cc1cccc(CNc2ncnc3ccc(-c4ccc5c(c4)OCCO5)cc23)c1 the results were SENP8 block-1 -489, SENP6 block -3, SENP7 block 8, Apaf1 inhib 42*, UBC13 polyUb 9 and SENP8 block-2 -11.
Screening Cc1nccn1CC(=O)c1ccccc1 returned SENP8 block-1 11.
CC(=O)/C(C#N)=C1\NC(=O)C(Cc2ccc(C)c(Cl)c2)S1 (centres undefined) was read as SENP8 block-1 6, SENP6 block -13, SENP7 block -2, Apaf1 inhib -6, UBC13 polyUb -12 and SENP8 block-2 -7.
COc1cccc(NC(=S)/C(=C(\[O-])c2ccc(C)c([N+](=O)[O-])c2)[n+]2ccccc2)c1 was read as SENP8 block-1 39*, SENP6 block 47, SENP7 block 3, Apaf1 inhib 34, UBC13 polyUb -11 and SENP8 block-2 9.
`c1ccc(C2=Nc3ccccc3SC2c2nc3ccccc3[nH]2)cc1` (centres undefined) gave SENP6 block 52*, SENP7 block 54*, Apaf1 inhib -15, UBC13 polyUb 14 and SENP8 block-2 27.
Screening Fc1cccc(Cl)c1CNc1ccc(N2CCCC2)cc1 returned SENP8 block-1 -365, SENP6 block -21, SENP7 block -2, Apaf1 inhib 48*, UBC13 polyUb -8 and SENP8 block-2 -11.
Screening NC(=O)c1ccccc1N/C=C/C(=O)c1ccc(F)cc1 returned SENP8 block-1 -490, SENP6 block 97*, SENP7 block 91*, Apaf1 inhib 6, UBC13 polyUb -13 and SENP8 block-2 81*.
Screening CCN1CCN(c2nc3ccccc3nc2C(C#N)S(=O)(=O)c2ccc(C)cc2)CC1 (centres undefined) returned SENP8 block-1 -164, SENP6 block 3, SENP7 block 2, Apaf1 inhib -15, UBC13 polyUb 10 and SENP8 block-2 6.
COc1ccc(N=Nc2cnc(C)nc2-c2ccccc2)cc1 was read as SENP8 block-1 45*, SENP6 block -4, SENP7 block 0, Apaf1 inhib -6, UBC13 polyUb -4 and SENP8 block-2 -5.
For COc1ccc(CCNC(=O)CSc2nnc(-c3ccco3)c(-c3ccco3)n2)cc1OC the results were SENP6 block 33, SENP7 block 5, Apaf1 inhib 43*, UBC13 polyUb -31 and SENP8 block-2 12.
Screening CSCC[C@H](NC(=O)c1cc2c([nH]c3ccccc32)c(-c2ccccc2)n1)C(=O)O returned SENP8 block-1 -246, SENP6 block 13, SENP7 block 3, Apaf1 inhib 2, UBC13 polyUb 0 and SENP8 block-2 2.
O=[N+]([O-])c1ccc(S(=O)(=O)Nc2nnc(C3CCCCC3)s2)cc1 was read as SENP8 block-1 7, SENP6 block 0, SENP7 block 6, Apaf1 inhib 8, UBC13 polyUb -13 and SENP8 block-2 -1.
For O=C1/C(=C\c2ccc([N+](=O)[O-])cc2)CCc2ccccc21 the results were SENP8 block-1 33, SENP6 block 82*, SENP7 block 87*, Apaf1 inhib -4, UBC13 polyUb 8 and SENP8 block-2 91*.
Screening COc1ccccc1N1CCN(/N=C/c2cc(Br)ccc2F)CC1 returned SENP8 block-1 11, SENP6 block -5, SENP7 block -10, Apaf1 inhib 0, UBC13 polyUb 0 and SENP8 block-2 -7.
`CCN1CCN(Cc2ccc(NC(=O)c3cc(NC(=O)c4cc5cccc(OC)c5o4)cc(OC)c3)cc2C(F)(F)F)CC1` gave SENP8 block-1 0, SENP6 block -14, SENP7 block -6, Apaf1 inhib 63*, UBC13 polyUb 40 and SENP8 block-2 -15.
Screening C[C@H]1CN=C2N(CCNC(=O)CCC3CCCCC3)[C@H](Cc3ccc(O)cc3)CN21 returned SENP8 block-1 11, SENP6 block -4, SENP7 block -6, Apaf1 inhib -2, UBC13 polyUb 10 and SENP8 block-2 4.
CC(Nc1cccc2ccccc12)C(=O)N/N=C/c1ccc([N+](=O)[O-])cc1 (centres undefined) was read as SENP8 block-1 -40, SENP6 block 81*, SENP7 block 46, Apaf1 inhib 25, UBC13 polyUb -43 and SENP8 block-2 4.
`O=C1C2C(C(=O)N1/N=C/c1cc(Br)cc([N+](=O)[O-])c1O)C1C=CC2C12CC2` (centres undefined) gave SENP8 block-1 41*, SENP6 block -8, SENP7 block -5, Apaf1 inhib 8, UBC13 polyUb -63 and SENP8 block-2 1.
CC(CNC(=O)CCCn1c(=O)c2cccn2c2cccnc21)c1ccccc1 (centres undefined) was read as SENP8 block-1 -23.
`Cc1noc(C)c1C(=O)NCC(=O)Nc1ccccc1Br` gave SENP8 block-1 3, SENP6 block -2, SENP7 block 9, Apaf1 inhib 2, UBC13 polyUb 10 and SENP8 block-2 -6.
Cc1cc(C(=O)Nc2ccon2)c(C)o1 was read as SENP8 block-1 1, SENP6 block -39, SENP7 block -9, Apaf1 inhib -9, UBC13 polyUb -28 and SENP8 block-2 -10.
`CCCCCC(=O)Nc1nc(C)c(-c2csc(Nc3ccccc3OCC)n2)s1` gave SENP8 block-1 -55, SENP6 block 1, SENP7 block 12, Apaf1 inhib 20, UBC13 polyUb -25 and SENP8 block-2 7.
`O=C(/C=C/c1cccs1)Nc1ccncc1` gave SENP8 block-1 9, SENP6 block 27, SENP7 block 19, Apaf1 inhib 3, UBC13 polyUb -12 and SENP8 block-2 10.
For Cn1c(=O)c2c(-c3ccccc3)n(-c3ccc(N)cc3)cc2n(C)c1=O the results were SENP8 block-1 60*.
Screening CCOc1ccccc1NC(=O)Nc1ccc(Cl)cc1 returned SENP8 block-1 14, SENP6 block 83*, SENP7 block 72*, Apaf1 inhib 13, UBC13 polyUb 7 and SENP8 block-2 52*.
Nc1ccc(N=Nc2ccccc2)c(N)n1 was read as SENP8 block-1 36*, SENP6 block 22, SENP7 block 4, Apaf1 inhib -5, UBC13 polyUb -29 and SENP8 block-2 15.
